This note sets out measurements from ChEMBL document CHEMBL4312006, “A novel chalcone derivative as Nrf2 activator attenuates learning and memory impairment in a scopolamine-induced mouse model” (Eur J Med Chem, 2020).

Molecules are shown by their SMILES. The source made the active and inactive calls. No cut-off for these calls is given here.

Series [1] addresses T1, Nuclear factor erythroid 2-related factor 2 (Mus musculus) (UniProt Q60795).
T1 sequence (whole entry): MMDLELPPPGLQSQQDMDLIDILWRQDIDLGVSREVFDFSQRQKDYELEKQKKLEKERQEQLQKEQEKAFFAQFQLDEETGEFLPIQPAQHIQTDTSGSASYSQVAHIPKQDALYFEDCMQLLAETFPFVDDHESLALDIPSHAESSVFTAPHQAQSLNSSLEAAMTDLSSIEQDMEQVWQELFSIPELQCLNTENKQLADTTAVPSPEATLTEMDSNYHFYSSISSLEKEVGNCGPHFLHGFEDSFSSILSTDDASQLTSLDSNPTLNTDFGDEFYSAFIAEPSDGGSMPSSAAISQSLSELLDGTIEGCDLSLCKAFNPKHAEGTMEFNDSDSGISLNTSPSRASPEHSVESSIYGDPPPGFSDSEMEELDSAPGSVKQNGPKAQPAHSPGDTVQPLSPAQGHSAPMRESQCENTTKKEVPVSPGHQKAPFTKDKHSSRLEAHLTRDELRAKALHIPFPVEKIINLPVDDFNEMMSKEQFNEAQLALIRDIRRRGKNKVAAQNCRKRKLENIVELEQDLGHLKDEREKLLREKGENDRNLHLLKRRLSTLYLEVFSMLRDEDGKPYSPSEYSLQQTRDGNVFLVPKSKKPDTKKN
Briefly: Activation of NRF2 in mouse BV2 cells upregulation of SOD1 protein expression incubated for 6 hrs by Western blot analysis. It is filed as cell-based. The method in brief: (§1)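 BV-2 cells washed in ice-cold PBS and lysed on ice for 40 min in RIPA buffer with protease inhibitors. Nuclear fractions prepared separately. 10 μg protein run on SDS-PAGE and blotted to PVDF. Membranes blocked in 5% skim milk/TBST and probed overnight at 4 °C for Nrf2, HO-1, GCLM or SOD1. HRP secondary with ECL detection. Band densities normalised to Lamin B1 or β-actin.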
In general terms: Immunoblotting shows a protein as a band on a membrane.

The target in series [2] is T1, Nuclear factor erythroid 2-related factor 2 (Mus musculus). Briefly: Activation of NRF2 in mouse BV2 cells assessed as increase in nuclear NRF2 level incubated for 6 hrs by Western blot analysis. In kind it is cell-based. The method, boiled down:
as §1

Series [3] shares this target. In words: Activation of NRF2 in mouse BV2 cells assessed as increase in GCLM mRNA level at 0.1 to 10 uM incubated for 8 hrs by qRT-PCR analysis. It is filed as cell-based. The method, boiled down: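 BV-2 microglia grown in RPMI 1640 with 10% FBS, 2.05 mM L-glutamine and penicillin-streptomycin at 37 °C, 5% CO2. Cells exposed to a range of compound concentrations for 8 h. Ho-1 or Gclm mRNA measured by qRT-PCR and expressed relative to untreated control. Means ± SEM, one-way ANOVA with Dunnett's test.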
In general terms: Real-time PCR tracks product formation cycle by cycle.

A short description of series [4]: Stability in human plasma assessed as compound remaining after 30 mins. In kind it is ADME, cell-free. As to conditions: read-out: Stability.
The next series is filed under the species Homo sapiens. Briefly: Inhibition of H2O2-stimulated ROS production in […] BV2 cells at 10 uM preincubated for 24 hrs followed by H2O2 stimulation for 20 mins by DCFH-DA dye based assay. It is filed as functional, cell-based. The method, boiled down: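 BV-2 microglial cells pretreated with 10 μM compound for 24 h, then exposed to a series of H2O2 concentrations for 20 min. Intracellular ROS measured by DCFH-DA fluorescence. One-way ANOVA with Tukey's test.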

In series [5] the target is T1, Nuclear factor erythroid 2-related factor 2 (Mus musculus). Briefly: Activation of NRF2 in mouse BV2 cells assessed as inhibition of H2O2-induced reduction in SOD activity incubated for 6 hrs followed by H2O2 stimulation and measured after 18 hrs by WST-1 based assay. In kind it is cell-based. The method in brief: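 BV-2 cells (1.0×10^6) treated with compound for 24 h, or for 6 h followed by 400 μM H2O2 for 18 h. Cells washed, sonicated in ice-cold PBS and centrifuged; supernatant assayed by WST-1/superoxide inhibition. Activity derived from the IC50 of the inhibition curve and given as U/mg protein (1 U = 50% inhibition of WST-1 reduction).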
(In general: Formazan colour is commonly taken as a measure of viable cells.)

For the next series, the target named is T2, CYP1A2 (Homo sapiens, UniProt P05177).
T2 sequence (P05177 whole entry): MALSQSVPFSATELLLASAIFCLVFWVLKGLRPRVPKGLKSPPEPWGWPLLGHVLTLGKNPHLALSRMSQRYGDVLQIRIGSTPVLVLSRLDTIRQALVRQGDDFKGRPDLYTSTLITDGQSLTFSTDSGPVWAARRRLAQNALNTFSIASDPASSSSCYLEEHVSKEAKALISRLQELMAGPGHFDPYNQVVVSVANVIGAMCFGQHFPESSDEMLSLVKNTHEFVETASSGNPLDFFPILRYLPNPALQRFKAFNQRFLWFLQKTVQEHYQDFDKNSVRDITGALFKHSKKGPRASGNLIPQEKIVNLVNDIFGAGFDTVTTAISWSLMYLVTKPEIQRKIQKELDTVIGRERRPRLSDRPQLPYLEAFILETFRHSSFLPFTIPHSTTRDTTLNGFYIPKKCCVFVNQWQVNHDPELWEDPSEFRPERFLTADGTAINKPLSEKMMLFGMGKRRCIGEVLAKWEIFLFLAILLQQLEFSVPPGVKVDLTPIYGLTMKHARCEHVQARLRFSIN
In words: Inhibition of CYP1A2 (unknown origin) assessed as remaining activity relative to control. It is filed as ADME.

The target of a further series is CYP2D6 (Homo sapiens, UniProt P10635). Briefly: Inhibition of CYP2D6 (unknown origin) assessed as remaining activity relative to control. In kind it is ADME.
Chain of CYP2D6 (P10635 whole entry): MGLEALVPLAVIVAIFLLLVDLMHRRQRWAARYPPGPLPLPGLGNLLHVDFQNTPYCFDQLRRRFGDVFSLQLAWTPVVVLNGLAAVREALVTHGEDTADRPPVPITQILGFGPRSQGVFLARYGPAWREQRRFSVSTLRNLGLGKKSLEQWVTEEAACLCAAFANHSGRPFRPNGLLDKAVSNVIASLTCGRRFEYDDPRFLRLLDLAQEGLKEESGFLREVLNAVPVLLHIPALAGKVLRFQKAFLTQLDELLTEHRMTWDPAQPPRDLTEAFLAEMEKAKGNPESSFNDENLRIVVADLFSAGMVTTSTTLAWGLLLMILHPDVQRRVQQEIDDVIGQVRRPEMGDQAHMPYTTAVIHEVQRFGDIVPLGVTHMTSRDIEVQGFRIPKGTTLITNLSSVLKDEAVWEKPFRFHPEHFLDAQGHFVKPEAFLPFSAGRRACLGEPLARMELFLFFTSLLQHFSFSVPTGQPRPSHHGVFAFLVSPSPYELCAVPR
Series [6] concerns the target T1, Nuclear factor erythroid 2-related factor 2 (Mus musculus). In words: Activation of NRF2 in mouse BV2 cells assessed as increase in nuclear NRF2 level at 10 uM incubated for 2 hrs by Western blot analysis. It is filed as cell-based. The method in brief:
as §1

The target is the same in series [7]. In words: Activation of NRF2 in mouse BV2 cells assessed as inhibition of LPS-stimulated iNOS expression preincubated for 3 hrs followed by LPS stimulation for 24 hrs by Western blot analysis. It is filed as cell-based. The method, boiled down:
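LPS-stimulated BV-2 cells pretreated with compound for 3 h. iNOS immunoblot (1:500) on 10 μg RIPA lysate protein, detected by ECL. Densities normalised to β-actin or Lamin B1 and compared with LPS-treated control.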

The target is the same in series [8]. In words: Activation of NRF2 in mouse BV2 cells assessed as increase in total NRF2 level at 0.1 to 10 uM incubated for 6 hrs by Western blot analysis. It is filed as cell-based. The method in brief:
as §1

For series [9] the target is unchanged. Briefly: Activation of NRF2 in mouse BV2 cells assessed as inhibition of LPS-stimulated NO production preincubated for 6 hrs followed by LPS stimulation for 24 hrs by Griess reagent-based assay. It is filed as cell-based. The method, boiled down: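 BV-2 cells pretreated with a range of compound concentrations for 6 h, then stimulated with 1 µg/mL LPS for 24 h. Medium nitrite measured by Griess reaction (sulfanilamide/phosphoric acid, then NED, 5 min each at room temperature in the dark). Absorbance at 540 nm read against a nitrite standard curve.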

For series [10] the target is unchanged. In words: Activation of NRF2 in mouse BV2 cells assessed as increase in GCLM protein expression at 3 uM incubated for 6 hrs by Western blot analysis. It is filed as cell-based. The method in brief: as §1
A further series concerns the target CYP3A4 (Homo sapiens, UniProt P08684). In words: Inhibition of CYP3A4 (unknown origin) assessed as remaining activity relative to control. It is filed as ADME.
Series [11] has as its target T1, Nuclear factor erythroid 2-related factor 2 (Mus musculus). In words: Activation of NRF2 in mouse BV2 cells assessed as increase in HO1 protein expression at 10 uM incubated for 12 hrs by Western blot analysis. It is filed as cell-based. The method in brief: as §1

Chain of CYP3A4 (P08684 whole entry): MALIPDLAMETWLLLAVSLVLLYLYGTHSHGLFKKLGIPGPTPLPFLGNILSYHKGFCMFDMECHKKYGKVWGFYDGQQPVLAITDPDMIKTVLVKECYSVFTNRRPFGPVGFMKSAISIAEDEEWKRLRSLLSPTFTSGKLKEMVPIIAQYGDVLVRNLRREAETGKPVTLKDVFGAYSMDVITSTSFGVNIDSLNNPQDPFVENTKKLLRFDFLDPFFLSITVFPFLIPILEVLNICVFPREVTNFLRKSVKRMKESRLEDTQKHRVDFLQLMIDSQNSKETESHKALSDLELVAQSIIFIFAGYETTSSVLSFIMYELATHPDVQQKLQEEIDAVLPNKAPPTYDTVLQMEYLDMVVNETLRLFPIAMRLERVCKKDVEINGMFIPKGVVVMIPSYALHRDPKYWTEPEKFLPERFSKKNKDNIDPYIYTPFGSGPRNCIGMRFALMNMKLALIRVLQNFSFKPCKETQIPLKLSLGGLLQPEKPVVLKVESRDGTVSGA

Consider `CN1CCN(C(=O)COc2ccc(C(=O)/C=C/c3ccccc3C(F)(F)F)cc2)CC1.Cl`, for which the Activity entry in series [1], in series [2], in series [7] and in series [9] was “Dose-dependent effect” in each case. Moreover, the Activity result in series [3], in series [5], in series [6], in series [8] and in series [10] was “Active” throughout. Moreover, in [4], the remaining at 0.5 h is > 100%. Moreover, in the series listed under Homo sapiens, the inhibition result was “Active”. Further, the values for the activity on CYP1A2, on CYP2D6 and at CYP3A4 were 98.5%, > 100% and > 100%, respectively. The fold change (FC) in series [11] was > 7.
